According to ChEMBL document CHEMBL1127542, “Inhibitors of acyl-CoA:cholesterol O-acyl transferase (ACAT) as hypocholesterolemic agents. 8. Incorporation of amide or amine functionalities into a series of disubstituted ureas and carbamates. Effects on ACAT inhibition in vitro and efficacy in vivo” (J Med Chem, 1994):

Species on record: Rattus norvegicus
Assay: Percent change in total cholesterol in cholic acid (0.5%)-cholesterol (1.5%)-peanut oil (5.5%)-fed rats
Format: functional
Method in brief: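 Acute screen: rats given a single gavage dose, 50 mg/kg standard unless noted, suspended in carboxymethylcellulose plus Tween-20 in water, then a single high-fat, high-cholesterol meal (0.5% cholic acid, 1.5% cholesterol, 5.5% peanut oil). Overnight rise in plasma total cholesterol measured as % change versus control. Stomachs checked for food. ANOVA with Fisher's multiple range test, p<0.05.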

**Q.** With CC(C)c1cccc(C(C)C)c1NC(=O)NCC(NCc1ccccc1)c1ccccc1 (single isomer, unassigned; (-)) as the molecule, how does the Change read?
**A.** -29%

**Q.** How did the Change turn out when CC(C)c1cccc(C(C)C)c1NC(=O)NCC(NCc1ccccc1C(F)(F)F)c1ccccc1 (single isomer, unassigned; (-)) was run?
**A.** -42%

**Q.** For CCCCCCCCCCCC(=O)NC(CNC(=O)Oc1c(C(C)C)cccc1C(C)C)c1ccccc1 (single isomer, unassigned; (-)), which Change is on record?
**A.** 25%

**Q.** With CC(C)c1cccc(C(C)C)c1NC(=O)NCC(NCc1ccc(O)c(CN(C)C)c1)c1ccccc1 (single isomer, unassigned; (-)) as the molecule, how does the Change read?
**A.** -46%

**Q.** COc1ccc(CNC(CCSC)CNC(=O)Nc2c(C(C)C)cccc2C(C)C)cc1 (single isomer, unassigned; (+)) was tested. Which Change did it give?
**A.** -31%

**Q.** For COc1ccc(CNC(CNC(=O)Nc2c(C(C)C)cccc2C(C)C)c2ccccc2)cc1 (racemic), which Change is on record?
**A.** -54%

**Q.** CCCCCCCCCCCC(=O)NC(COC(=O)Nc1c(C(C)C)cccc1C(C)C)c1ccccc1 (stereo not drawn) was tested. Which Change did it give?
**A.** -16%

**Q.** Which Change does the source give for CCCCCCCCCCCCCCCCCCNC(CNC(=O)Nc1c(C(C)C)cccc1C(C)C)c1ccccc1 (racemic) here?
**A.** -3%

**Q.** Which Change does the source give for COc1ccccc1CNC(CNC(=O)Nc1c(C(C)C)cccc1C(C)C)c1ccccc1 (single isomer, unassigned; (-)) here?
**A.** -23%

**Q.** For CC(C)c1cccc(C(C)C)c1NC(=O)NCC(Cc1ccccc1)NCc1ccccc1O (stereo not drawn), which Change is on record?
**A.** -37%

**Q.** With COc1ccc(C(=O)NC(C)(CNC(=O)Nc2c(C(C)C)cccc2C(C)C)c2ccccn2)cc1 (racemic) as the molecule, how does the Change read?
**A.** -23%

**Q.** For CC(C)c1cccc(C(C)C)c1NC(=O)NCC(NCc1ccncc1)c1ccccc1 (single isomer, unassigned; (+)), which Change is on record?
**A.** -19%

**Q.** Which Change does the source give for CC(C)c1cccc(C(C)C)c1NC(=O)NCC(NCc1ccccn1)c1ccccc1 (stereo not drawn) here?
**A.** -15%

**Q.** How did the Change turn out when CCCCCCCCCCCCCCCCCC(=O)NC(CNC(=O)Nc1c(C(C)C)cccc1C(C)C)c1ccccc1 (stereo not drawn) was run?
**A.** 8%

**Q.** For CC(C)c1cccc(C(C)C)c1NC(=O)NCC(NCc1ccco1)c1ccccc1 (single isomer, unassigned; (-)), which Change is on record?
**A.** -18%

**Q.** Which Change does the source give for CC(C)c1cccc(C(C)C)c1NC(=O)NCC(NC(=O)c1cccc2ccccc12)c1ccccc1 (stereo not drawn) here?
**A.** -14%

**Q.** How did the Change turn out when CC(C)c1cccc(C(C)C)c1NC(=O)NCC(NCc1ccccc1)c1ccccc1 (stereo in doubt; 9k(+)) was run?
**A.** -41%

**Q.** Which Change does the source give for CC(C)c1cccc(C(C)C)c1NC(=O)NCC(NCc1cccnc1)c1ccccc1 (stereo not drawn) here?
**A.** -26%

**Q.** For CC(C)c1cccc(C(C)C)c1NC(=O)OCC(NCc1ccc(N(C)C)cc1)c1ccccc1.Cl (stereo not drawn), which Change is on record?
**A.** -23%

**Q.** Cc1ccc(CNC(CNC(=O)Nc2c(C(C)C)cccc2C(C)C)c2ccccc2)cc1 (racemic) was tested. Which Change did it give?
**A.** -45%

**Q.** For COc1ccc(CNC(CNC(=O)Nc2c(C(C)C)cccc2C(C)C)c2ccccc2)cc1 (single isomer, unassigned; (-)), which Change is on record?
**A.** -45%

**Q.** COc1ccc(C(=O)NC(C)(C)CNC(=O)Nc2c(C(C)C)cccc2C(C)C)cc1 was tested. Which Change did it give?
**A.** -9%

**Q.** CCCCCCCCCCC(C)(C)C(=O)Nc1c(OC)cc(OC)cc1OC [CL-976] was tested. Which Change did it give?
**A.** -44%

These molecules were tested against Sterol O-acyltransferase 1 (Oryctolagus cuniculus) (assay: In vitro inhibition of rabbit intestinal acyl coenzyme A:cholesterol acyltransferase using [1-14C]oleolyl-CoA).

**Q.** For CC(C)c1cccc(C(C)C)c1NC(=O)NCC(NCc1ccccc1)c1ccccc1 (single isomer, unassigned; (-)), which IC50 is on record?
**A.** 33 nM

**Q.** How did the IC50 turn out when CC(C)c1cccc(C(C)C)c1NC(=O)NCC(NCc1ccccc1C(F)(F)F)c1ccccc1 (single isomer, unassigned; (-)) was run?
**A.** 45 nM

**Q.** For CCCCCCCCCCCC(=O)NC(CNC(=O)Oc1c(C(C)C)cccc1C(C)C)c1ccccc1 (single isomer, unassigned; (-)), which IC50 is on record?
**A.** 51 nM

**Q.** Which IC50 does the source give for CC(C)c1cccc(C(C)C)c1NC(=O)NCC(CN(C)Cc1ccccc1)c1ccccc1 (stereo not drawn) here?
**A.** > 10000 nM

**Q.** Which IC50 does the source give for CC(C)c1cccc(C(C)C)c1NC(=O)NCC(NCc1ccc(O)c(CN(C)C)c1)c1ccccc1 (single isomer, unassigned; (-)) here?
**A.** 490 nM

**Q.** Which IC50 does the source give for COc1ccc(CNC(CCSC)CNC(=O)Nc2c(C(C)C)cccc2C(C)C)cc1 (single isomer, unassigned; (+)) here?
**A.** 490 nM

**Q.** Which IC50 does the source give for COc1ccc(CNC(CNC(=O)Nc2c(C(C)C)cccc2C(C)C)c2ccccc2)cc1 (racemic) here?
**A.** 48 nM

**Q.** For CCCCCCCCCCCC(=O)NC(COC(=O)Nc1c(C(C)C)cccc1C(C)C)c1ccccc1 (stereo not drawn), which IC50 is on record?
**A.** 200 nM

**Q.** CCCCCCCCCCCCCCCCCCNC(CNC(=O)Nc1c(C(C)C)cccc1C(C)C)c1ccccc1 (racemic) was tested. Which IC50 did it give?
**A.** 230 nM

**Q.** COc1ccccc1CNC(CNC(=O)Nc1c(C(C)C)cccc1C(C)C)c1ccccc1 (single isomer, unassigned; (-)) was tested. Which IC50 did it give?
**A.** 45 nM

**Q.** CC(C)c1cccc(C(C)C)c1NC(=O)NCC(Cc1ccccc1)NCc1ccccc1O (stereo not drawn) was tested. Which IC50 did it give?
**A.** 410 nM

**Q.** For COc1ccc(C(=O)NC(C)(CNC(=O)Nc2c(C(C)C)cccc2C(C)C)c2ccccn2)cc1 (racemic), which IC50 is on record?
**A.** 610 nM

**Q.** How did the IC50 turn out when CC(C)c1cccc(C(C)C)c1NC(=O)NCC(NCc1ccncc1)c1ccccc1 (single isomer, unassigned; (+)) was run?
**A.** 1200 nM

**Q.** How did the IC50 turn out when CC(C)c1cccc(C(C)C)c1NC(=O)NCC(NCc1ccccn1)c1ccccc1 (stereo not drawn) was run?
**A.** 140 nM

**Q.** With CCCCCCCCCCCCCCCCCC(=O)NC(CNC(=O)Nc1c(C(C)C)cccc1C(C)C)c1ccccc1 (stereo not drawn) as the molecule, how does the IC50 read?
**A.** 1700 nM

**Q.** CC(C)c1cccc(C(C)C)c1NC(=O)NCC(NCc1ccco1)c1ccccc1 (single isomer, unassigned; (-)) was tested. Which IC50 did it give?
**A.** 48 nM

**Q.** CC(C)c1cccc(C(C)C)c1NC(=O)NCC(CN(Cc1ccccc1)Cc1ccccc1)c1ccccc1 (stereo not drawn) was tested. Which IC50 did it give?
**A.** 7600 nM

**Q.** For CC(C)c1cccc(C(C)C)c1NC(=O)NCC(NC(=O)c1cccc2ccccc12)c1ccccc1 (stereo not drawn), which IC50 is on record?
**A.** 970 nM

**Q.** CC(C)c1cccc(C(C)C)c1NC(=O)NCC(NCc1ccccc1)c1ccccc1 (stereo in doubt; 9k(+)) was tested. Which IC50 did it give?
**A.** 53 nM

**Q.** With CC(C)c1cccc(C(C)C)c1NC(=O)NCC(NCc1cccnc1)c1ccccc1 (stereo not drawn) as the molecule, how does the IC50 read?
**A.** 370 nM

**Q.** With CCCCCCC(=O)NC(COC(=O)Nc1c(C(C)C)cccc1C(C)C)c1ccccc1 (single isomer, unassigned; (+)) as the molecule, how does the IC50 read?
**A.** 5100 nM

**Q.** How did the IC50 turn out when Cc1ccc(CNC(CNC(=O)Nc2c(C(C)C)cccc2C(C)C)c2ccccc2)cc1 (racemic) was run?
**A.** 52 nM

**Q.** COc1ccc(CNC(CNC(=O)Nc2c(C(C)C)cccc2C(C)C)c2ccccc2)cc1 (single isomer, unassigned; (-)) was tested. Which IC50 did it give?
**A.** 39 nM

**Q.** CC(C)c1cccc(C(C)C)c1NC(=O)OCC(NC(=O)OC(C)(C)C)c1ccccc1 (stereo not drawn) was tested. Which IC50 did it give?
**A.** 2500 nM

**Q.** Which IC50 does the source give for CC(C)c1cccc(C(C)C)c1NC(=O)NC(CNC(=O)c1ccccc1)c1ccccc1 (stereo not drawn) here?
**A.** 3600 nM
